Our source for the inhibition, IC50 and Activity values is ChEMBL document CHEMBL5661979, “Pharmacological inhibition of BMK1 suppresses tumor growth through promyelocytic leukemia protein” (Cancer Cell, 2010).

Where only a bound is given, the exact number is not on record here.

The target in experiment [1] is T1, Serine/threonine-protein kinase 38 (Homo sapiens, UniProt Q15208). The experiment is described as follows: Inhibition of NDR1 in human HeLa cells lysate at 50 uM pre incubated for 15 mins followed by ATP acyl phosphate probe addition and measured after 10 mins by LC-MS/MS analysis relative to control. Type of experiment: subcellular. Particulars: time 25.0 min.
Target sequence in this assay (Q15208 2-465 limits assumed): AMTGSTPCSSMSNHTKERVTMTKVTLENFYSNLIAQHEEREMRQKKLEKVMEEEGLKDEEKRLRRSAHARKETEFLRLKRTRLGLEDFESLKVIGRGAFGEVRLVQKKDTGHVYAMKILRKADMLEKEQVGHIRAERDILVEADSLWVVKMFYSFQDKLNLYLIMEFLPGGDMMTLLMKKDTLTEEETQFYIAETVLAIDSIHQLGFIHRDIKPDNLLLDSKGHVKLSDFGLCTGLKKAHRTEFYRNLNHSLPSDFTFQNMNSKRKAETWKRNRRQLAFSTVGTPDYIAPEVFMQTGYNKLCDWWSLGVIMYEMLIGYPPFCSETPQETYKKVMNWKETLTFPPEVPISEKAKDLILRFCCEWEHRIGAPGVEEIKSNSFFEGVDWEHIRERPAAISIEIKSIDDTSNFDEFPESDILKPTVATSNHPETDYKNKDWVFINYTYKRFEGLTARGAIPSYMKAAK

Experiment [2] addresses Calcium/calmodulin-dependent protein kinase type 1D (Homo sapiens, UniProt Q8IU85). The experiment is described as follows: Inhibition of CAMK1d in human HeLa cells lysate at 2 uM pre incubated for 15 mins followed by ADP acyl phosphate probe addition and measured after 10 mins by LC-MS/MS analysis relative to control. Type of experiment: subcellular. Particulars: time 25.0 min. Put shortly: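 KiNativ-type profiling in HeLa lysate (5 mg/mL total protein). Lysate preincubated 15 min with inhibitor at 50, 10, 2, 0.8 or 0 μM, then ATP or ADP acylphosphate probe added (5 μM final) for 10 min. Reaction stopped with urea and analysed by targeted MS, using up to four fragment ions per kinase peptide-probe conjugate. % inhibition calculated against untreated lysate. Duplicate reactions.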

Experiment [3] deals with T1, Serine/threonine-protein kinase 38. Nature of the experiment: Inhibition of NDR1 in human HeLa cells lysate pre incubated for 15 mins followed by ATP acyl phosphate probe addition and measured after 10 mins by LC-MS/MS analysis. Type of experiment: subcellular.
Target sequence in this assay (Q15208 whole entry): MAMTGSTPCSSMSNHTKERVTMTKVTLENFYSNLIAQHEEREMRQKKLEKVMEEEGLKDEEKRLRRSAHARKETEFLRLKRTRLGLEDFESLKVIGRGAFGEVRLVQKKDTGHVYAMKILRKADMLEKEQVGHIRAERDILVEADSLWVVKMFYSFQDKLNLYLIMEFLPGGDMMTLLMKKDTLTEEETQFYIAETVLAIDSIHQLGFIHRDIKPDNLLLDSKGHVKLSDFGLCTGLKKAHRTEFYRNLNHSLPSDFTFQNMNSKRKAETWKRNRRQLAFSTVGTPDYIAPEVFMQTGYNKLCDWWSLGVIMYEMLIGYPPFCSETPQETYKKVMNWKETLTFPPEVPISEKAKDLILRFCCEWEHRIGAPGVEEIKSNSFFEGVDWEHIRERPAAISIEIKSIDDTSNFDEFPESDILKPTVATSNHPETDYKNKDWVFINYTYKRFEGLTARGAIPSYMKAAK
Experiment [4] concerns Tyrosine-protein kinase ABL1 (Homo sapiens), P00519 [F317I]. The experiment is described as follows: Inhibition of ABL1 F317I mutant (unknown origin) assessed as remaining activity at 10 uM by ATP-competition binding assay relative to control.
In experiment [5] the target is Calcium/calmodulin-dependent protein kinase kinase 1 (Homo sapiens, UniProt Q8N5S9). Nature of the experiment: Inhibition of CAMKK1 in human HeLa cells lysate at 50 uM pre incubated for 15 mins followed by ADP acyl phosphate probe addition and measured after 10 mins by LC-MS/MS analysis relative to control. It is filed as subcellular. Particulars: time 25.0 min. Put shortly: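 KiNativ profiling in HeLa lysate (5 mg/mL total protein). Lysate incubated 15 min with inhibitor at 50, 10, 2, 0.8 or 0 μM. ATP or ADP acylphosphate probe then added (5 μM final) and reacted 10 min. Reaction stopped with urea and analysed by targeted MS, using up to four fragment ions per kinase peptide-probe conjugate. % inhibition taken against untreated lysate. Run in duplicate.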

The target in experiment [6] is T2, Serine/threonine-protein kinase Sgk3 (Homo sapiens) (UniProt Q96BR1).
T2 sequence (whole entry): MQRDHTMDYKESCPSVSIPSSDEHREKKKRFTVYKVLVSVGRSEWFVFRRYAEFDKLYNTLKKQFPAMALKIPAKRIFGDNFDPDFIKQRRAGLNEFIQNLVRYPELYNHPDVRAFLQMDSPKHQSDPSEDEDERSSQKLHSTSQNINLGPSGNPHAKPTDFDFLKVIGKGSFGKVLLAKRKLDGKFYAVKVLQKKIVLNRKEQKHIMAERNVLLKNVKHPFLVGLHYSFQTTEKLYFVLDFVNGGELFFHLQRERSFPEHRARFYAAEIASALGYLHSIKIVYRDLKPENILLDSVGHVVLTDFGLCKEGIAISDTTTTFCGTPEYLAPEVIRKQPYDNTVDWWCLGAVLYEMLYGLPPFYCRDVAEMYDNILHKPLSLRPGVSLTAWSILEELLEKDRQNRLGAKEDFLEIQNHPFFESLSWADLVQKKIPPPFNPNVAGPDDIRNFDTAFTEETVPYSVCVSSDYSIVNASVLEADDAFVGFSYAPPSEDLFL
The experiment is described as follows: Inhibition of SGK3 in human HeLa cells lysate at 2 uM pre incubated for 15 mins followed by ATP acyl phosphate probe addition and measured after 10 mins by LC-MS/MS analysis relative to control. Type of experiment: subcellular. Particulars: time 25.0 min.

Experiment [7] concerns the target T3, Serine/threonine-protein kinase Nek9 (Homo sapiens) (UniProt Q8TD19).
T3 sequence (whole entry): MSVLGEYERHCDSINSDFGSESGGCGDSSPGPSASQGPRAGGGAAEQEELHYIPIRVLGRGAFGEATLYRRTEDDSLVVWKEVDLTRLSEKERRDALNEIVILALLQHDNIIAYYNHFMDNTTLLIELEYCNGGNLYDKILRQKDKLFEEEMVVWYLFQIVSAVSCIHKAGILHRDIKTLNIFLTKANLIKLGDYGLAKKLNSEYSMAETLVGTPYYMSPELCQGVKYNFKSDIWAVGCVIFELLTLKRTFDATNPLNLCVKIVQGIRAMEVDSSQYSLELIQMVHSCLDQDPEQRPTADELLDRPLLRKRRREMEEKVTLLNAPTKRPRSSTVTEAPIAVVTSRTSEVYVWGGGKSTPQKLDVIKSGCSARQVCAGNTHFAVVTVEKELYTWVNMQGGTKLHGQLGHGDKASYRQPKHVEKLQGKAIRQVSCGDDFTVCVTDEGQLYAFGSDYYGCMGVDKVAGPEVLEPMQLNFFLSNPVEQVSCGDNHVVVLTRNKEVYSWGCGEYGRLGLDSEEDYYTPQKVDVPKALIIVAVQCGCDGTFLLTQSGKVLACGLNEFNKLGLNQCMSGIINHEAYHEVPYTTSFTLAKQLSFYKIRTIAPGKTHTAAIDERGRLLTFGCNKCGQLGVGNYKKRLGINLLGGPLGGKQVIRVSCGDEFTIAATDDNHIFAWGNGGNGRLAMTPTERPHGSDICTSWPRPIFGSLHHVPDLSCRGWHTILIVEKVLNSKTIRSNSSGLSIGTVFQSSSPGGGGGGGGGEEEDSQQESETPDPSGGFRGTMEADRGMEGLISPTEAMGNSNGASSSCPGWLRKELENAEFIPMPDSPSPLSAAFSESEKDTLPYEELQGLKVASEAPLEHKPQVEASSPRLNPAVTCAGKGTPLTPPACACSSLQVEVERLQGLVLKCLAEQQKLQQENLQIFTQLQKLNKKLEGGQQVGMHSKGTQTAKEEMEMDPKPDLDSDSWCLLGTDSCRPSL
The experiment is described as follows: Inhibition of NEK9 in human HeLa cells lysate at 50 uM pre incubated for 15 mins followed by ADP acyl phosphate probe addition and measured after 10 mins by LC-MS/MS analysis relative to control. Type of experiment: subcellular. Particulars: time 25.0 min.

The target of a further experiment is Activated CDC42 kinase 1 (Homo sapiens, UniProt Q07912). Nature of the experiment: Inhibition of ACK1 in human HeLa cells lysate pre incubated for 15 mins followed by ADP acyl phosphate probe addition and measured after 10 mins by LC-MS/MS analysis. Type of experiment: subcellular. Put shortly: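 HeLa cell lysate (5 mg/mL total protein) preincubated 15 min with inhibitor at 50, 10, 2, 0.8 and 0 μM, then ATP or ADP acylphosphate probe added (5 μM final) for 10 min. Reaction stopped with urea, then targeted LC-MS/MS. Up to four fragment ions per kinase peptide-probe conjugate were used. % inhibition was taken versus untreated lysate. Run in duplicate.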

For experiment [8], the target named is 5'-AMP-activated protein kinase catalytic subunit alpha-1 (Homo sapiens, UniProt Q13131). The experiment is described as follows: Inhibition of AMPKalpha1 in human HeLa cells lysate at 50 uM pre incubated for 15 mins followed by ADP acyl phosphate probe addition and measured after 10 mins by LC-MS/MS analysis relative to control. It is filed as subcellular. Particulars: time 25.0 min. Put shortly:
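HeLa cell lysates (5 mg/mL total protein) were preincubated with inhibitor at 0, 0.8, 2, 10 or 50 μM for 15 min. ATP or ADP acylphosphate probe was then added (5 μM final) for 10 min, and reactions were stopped with urea. Up to four fragment ions per kinase probe-peptide were quantified by targeted MS. % inhibition was taken relative to untreated lysate. Run in duplicate.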

5'-AMP-activated protein kinase catalytic subunit alpha-1, sequence (Q13131 whole entry, looked up, the tested form may be a part): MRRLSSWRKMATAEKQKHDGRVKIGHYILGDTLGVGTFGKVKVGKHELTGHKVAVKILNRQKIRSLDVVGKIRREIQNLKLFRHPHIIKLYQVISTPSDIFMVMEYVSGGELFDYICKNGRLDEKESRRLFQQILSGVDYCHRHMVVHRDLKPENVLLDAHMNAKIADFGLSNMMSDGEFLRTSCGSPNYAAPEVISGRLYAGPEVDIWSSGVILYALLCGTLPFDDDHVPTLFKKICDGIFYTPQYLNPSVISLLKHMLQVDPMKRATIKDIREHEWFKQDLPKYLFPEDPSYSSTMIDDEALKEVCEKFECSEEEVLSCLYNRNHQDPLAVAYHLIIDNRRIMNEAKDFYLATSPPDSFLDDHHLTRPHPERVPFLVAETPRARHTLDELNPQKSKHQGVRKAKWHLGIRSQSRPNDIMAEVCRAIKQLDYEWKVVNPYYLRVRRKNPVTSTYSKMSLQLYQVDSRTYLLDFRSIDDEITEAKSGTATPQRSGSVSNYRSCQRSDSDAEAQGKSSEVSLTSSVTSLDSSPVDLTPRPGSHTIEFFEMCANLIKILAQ
Activated CDC42 kinase 1, sequence (Q07912 whole entry, the tested form may be a part): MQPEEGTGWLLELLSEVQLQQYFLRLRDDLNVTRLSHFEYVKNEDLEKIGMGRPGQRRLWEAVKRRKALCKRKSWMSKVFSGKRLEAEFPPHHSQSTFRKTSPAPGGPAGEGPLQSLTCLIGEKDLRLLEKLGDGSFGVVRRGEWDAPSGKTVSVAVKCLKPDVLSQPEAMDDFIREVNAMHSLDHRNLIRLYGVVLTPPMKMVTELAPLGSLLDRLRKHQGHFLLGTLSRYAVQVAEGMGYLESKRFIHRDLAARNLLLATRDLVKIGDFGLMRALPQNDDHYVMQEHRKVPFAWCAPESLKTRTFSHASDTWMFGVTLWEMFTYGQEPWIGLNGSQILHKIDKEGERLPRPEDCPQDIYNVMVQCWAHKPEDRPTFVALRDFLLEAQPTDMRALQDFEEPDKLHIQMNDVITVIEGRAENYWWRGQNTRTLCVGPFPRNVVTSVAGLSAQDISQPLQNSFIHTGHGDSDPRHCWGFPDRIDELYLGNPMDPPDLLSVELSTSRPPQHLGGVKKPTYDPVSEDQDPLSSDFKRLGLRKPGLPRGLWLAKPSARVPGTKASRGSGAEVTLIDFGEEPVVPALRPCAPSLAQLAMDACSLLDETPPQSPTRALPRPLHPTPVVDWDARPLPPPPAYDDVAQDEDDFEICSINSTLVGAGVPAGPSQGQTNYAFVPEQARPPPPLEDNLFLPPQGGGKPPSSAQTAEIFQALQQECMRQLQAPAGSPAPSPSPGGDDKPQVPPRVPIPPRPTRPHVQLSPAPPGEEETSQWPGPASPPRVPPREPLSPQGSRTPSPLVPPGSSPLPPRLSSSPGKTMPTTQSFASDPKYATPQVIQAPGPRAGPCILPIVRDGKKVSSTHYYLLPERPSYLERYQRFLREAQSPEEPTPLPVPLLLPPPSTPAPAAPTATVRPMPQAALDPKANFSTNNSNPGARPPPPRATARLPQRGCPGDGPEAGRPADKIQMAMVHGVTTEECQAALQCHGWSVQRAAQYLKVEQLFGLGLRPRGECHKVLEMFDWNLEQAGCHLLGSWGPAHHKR
Calcium/calmodulin-dependent protein kinase type 1D, sequence (Q8IU85 whole entry, looked up, the tested form may be a part): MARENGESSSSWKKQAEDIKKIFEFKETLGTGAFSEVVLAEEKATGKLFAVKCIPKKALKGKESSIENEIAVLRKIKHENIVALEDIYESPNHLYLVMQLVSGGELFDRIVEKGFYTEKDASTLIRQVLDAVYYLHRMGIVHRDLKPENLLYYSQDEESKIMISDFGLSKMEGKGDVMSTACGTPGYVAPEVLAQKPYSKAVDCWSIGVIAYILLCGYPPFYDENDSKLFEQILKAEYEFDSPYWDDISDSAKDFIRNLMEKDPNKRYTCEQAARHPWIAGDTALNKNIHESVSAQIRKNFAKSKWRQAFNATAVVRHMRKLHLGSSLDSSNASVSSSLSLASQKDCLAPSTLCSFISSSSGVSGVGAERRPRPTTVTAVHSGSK
Calcium/calmodulin-dependent protein kinase kinase 1, sequence (Q8N5S9 whole entry, looked up, the tested form may be a part): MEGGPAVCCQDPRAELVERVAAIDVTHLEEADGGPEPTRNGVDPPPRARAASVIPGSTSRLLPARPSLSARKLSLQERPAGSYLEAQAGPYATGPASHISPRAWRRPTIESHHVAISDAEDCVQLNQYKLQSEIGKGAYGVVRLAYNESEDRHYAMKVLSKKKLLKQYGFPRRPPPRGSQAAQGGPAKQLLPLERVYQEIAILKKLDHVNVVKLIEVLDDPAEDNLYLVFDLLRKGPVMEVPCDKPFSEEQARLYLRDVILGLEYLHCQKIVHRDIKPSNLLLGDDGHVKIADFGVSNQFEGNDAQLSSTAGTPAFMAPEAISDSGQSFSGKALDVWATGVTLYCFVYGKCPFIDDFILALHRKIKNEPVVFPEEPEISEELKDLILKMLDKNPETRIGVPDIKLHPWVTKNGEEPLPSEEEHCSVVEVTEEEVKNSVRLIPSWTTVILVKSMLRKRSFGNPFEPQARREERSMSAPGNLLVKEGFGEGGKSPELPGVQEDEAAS
Tyrosine-protein kinase ABL1 (Homo sapiens), P00519 [F317I], sequence (P00519 whole entry F317I): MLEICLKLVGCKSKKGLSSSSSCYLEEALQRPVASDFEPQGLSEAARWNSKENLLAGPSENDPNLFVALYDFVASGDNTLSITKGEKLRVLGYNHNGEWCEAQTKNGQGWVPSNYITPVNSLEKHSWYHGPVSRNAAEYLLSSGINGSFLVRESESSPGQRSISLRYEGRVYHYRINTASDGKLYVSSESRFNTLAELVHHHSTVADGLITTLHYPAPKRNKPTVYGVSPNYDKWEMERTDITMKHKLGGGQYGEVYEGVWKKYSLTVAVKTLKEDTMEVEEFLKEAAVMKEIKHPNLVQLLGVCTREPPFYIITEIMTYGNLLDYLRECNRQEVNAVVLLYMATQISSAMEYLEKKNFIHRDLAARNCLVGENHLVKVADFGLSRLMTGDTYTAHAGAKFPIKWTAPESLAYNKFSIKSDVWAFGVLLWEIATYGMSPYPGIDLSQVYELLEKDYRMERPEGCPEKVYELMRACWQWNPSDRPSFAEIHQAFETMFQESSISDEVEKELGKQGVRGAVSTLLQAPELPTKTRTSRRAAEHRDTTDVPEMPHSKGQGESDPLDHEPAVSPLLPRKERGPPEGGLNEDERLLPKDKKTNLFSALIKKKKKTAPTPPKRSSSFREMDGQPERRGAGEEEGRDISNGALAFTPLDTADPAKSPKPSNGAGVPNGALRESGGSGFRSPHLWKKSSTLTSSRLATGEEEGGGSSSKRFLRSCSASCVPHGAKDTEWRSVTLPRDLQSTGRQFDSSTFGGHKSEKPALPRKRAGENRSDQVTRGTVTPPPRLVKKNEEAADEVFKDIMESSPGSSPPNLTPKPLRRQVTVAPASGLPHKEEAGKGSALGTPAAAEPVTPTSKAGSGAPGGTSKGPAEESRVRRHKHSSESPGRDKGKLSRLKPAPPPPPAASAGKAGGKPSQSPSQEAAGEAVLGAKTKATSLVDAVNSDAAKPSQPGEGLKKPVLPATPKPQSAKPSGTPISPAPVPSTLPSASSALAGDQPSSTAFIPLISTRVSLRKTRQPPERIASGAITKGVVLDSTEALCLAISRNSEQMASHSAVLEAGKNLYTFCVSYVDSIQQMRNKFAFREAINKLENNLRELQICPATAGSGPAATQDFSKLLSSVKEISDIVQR

Regarding `CCOc1cc(N2CCC(O)CC2)ccc1Nc1ncc2c(n1)N(C)c1ccccc1C(=O)N2C`, the inhibition (usually the share of the control response that was lost under treatment) in experiment [1] turned out to be 5.3%; in experiment [2], 4.7%; in experiment [5], 17%; in [6], 15.9%; in experiment [7], 4.5%; in experiment [8], 10.2%. Besides, the IC50 – broadly, the concentration that inhibits the measured activity by half – in experiment [3] was above 50 µM; at Activated CDC42 kinase 1 it was 18 µM. Further, in experiment [4], the Activity came to 30%.
